# According to ChEMBL document CHEMBL1158962, “Isolation and characterization of two antimicrobial agents from mace (Myristica fragrans)” (1991):
# Legend:
# Assay type in all cases: functional
# Bacillus subtilis [1] = test: Antimicrobial activity against Bacillus subtilis NCTC 10400 after 24 hrs by agar dilution method; conditions: NCTC 10400, 24 h
# Outline: (§1)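 Agar dilution. Each test substance was first taken at 320 µg per 0.1 ml DMSO, mixed with 10 ml warm nutrient agar (45-50°) and left to set. NCTC bacteria were streaked radially and incubated at 37°. MIC was the lowest drug concentration showing no growth, read at 24 h and at 48 h. Chloramphenicol was the positive control.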
# Candida albicans [2] = test: Antimicrobial activity against Candida albicans ATCC 12301 after 24 hrs by agar dilution method
# Outline: as §1, with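 “C. albicans strains” for “NCTC bacteria”, “30°.” for “37°.”, “with” for “showing”, “Nystatin” for “Chloramphenicol”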
# Candida albicans [3] = test: Antimicrobial activity against Candida albicans 3110 after 24 hrs by agar dilution method
# Outline: as §1, with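 “C. albicans strains” for “NCTC bacteria”, “30°.” for “37°.”, “with” for “showing”, “Nystatin” for “Chloramphenicol”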
# Staphylococcus aureus [4] = test: Antimicrobial activity against Staphylococcus aureus NCTC 6571 after 24 hrs by agar dilution method; conditions: NCTC 6571, 24 h; outline: as §1
# Candida albicans [5] = test: Antimicrobial activity against Candida albicans 3153 after 24 hrs by agar dilution method
# Outline: as §1, with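 “C. albicans strains” for “NCTC bacteria”, “30°.” for “37°.”, “with” for “showing”, “Nystatin” for “Chloramphenicol”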
# Enterococcus durans [6] = test: Antimicrobial activity against Streptococcus durans NCTC 8307 after 24 hrs by agar dilution method; conditions: NCTC 8307, 24 h; outline: as §1
# Staphylococcus aureus [7] = test: Antimicrobial activity against Staphylococcus aureus NCTC 6571 after 48 hrs by agar dilution method; conditions: NCTC 6571, 48 h; outline: as §1
# Enterococcus durans [8] = test: Antimicrobial activity against Streptococcus durans NCTC 8307 after 48 hrs by agar dilution method; conditions: NCTC 8307, 48 h; outline: as §1
# Bacillus subtilis [9] = test: Antimicrobial activity against Bacillus subtilis NCTC 10400 after 48 hrs by agar dilution method; conditions: NCTC 10400, 48 h; outline: as §1
# Candida albicans [10] = test: Antimicrobial activity against Candida albicans ATCC 12301 after 48 hrs by agar dilution method
# Outline: as §1, with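 “C. albicans strains” for “NCTC bacteria”, “30°.” for “37°.”, “with” for “showing”, “Nystatin” for “Chloramphenicol”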
# Candida albicans [11] = test: Antimicrobial activity against Candida albicans 3110 after 48 hrs by agar dilution method
# Outline: as §1, with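 “C. albicans strains” for “NCTC bacteria”, “30°.” for “37°.”, “with” for “showing”, “Nystatin” for “Chloramphenicol”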
# Candida albicans [12] = test: Antimicrobial activity against Candida albicans 3153 after 48 hrs by agar dilution method
# Outline: as §1, with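 “C. albicans strains” for “NCTC bacteria”, “30°.” for “37°.”, “with” for “showing”, “Nystatin” for “Chloramphenicol”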
# [13] = ATCC 10231, 24 h, in the assay text read “ATCC 10231” for “ATCC 12301”, read-out: MIC
# [14] = Candida albicans, 3153, 24 h, read-out: MIC
# [15] = ATCC 10231, 48 h, in the assay text read “ATCC 10231” for “ATCC 12301”
# [16] = Candida albicans, 3110, 24 h, read-out: MIC
# [17] = ATCC 10231, 48 h, in the assay text read “ATCC 10231” for “ATCC 12301”, read-out: MIC
# [18] = Candida albicans, 3110, 48 h, read-out: MIC
# [19] = Candida albicans, 3153, 48 h, read-out: MIC
# [20] = ATCC 10231, 24 h, in the assay text read “ATCC 10231” for “ATCC 12301”
Compound,MIC (Bacillus subtilis [1]) [mg/L],MIC (Candida albicans [2]; [13]) [mg/L],"MIC (Candida albicans [3]; Candida albicans, 3110, 24 h) [mg/L]",MIC (Candida albicans [5]; [14]) [mg/L],MIC (Enterococcus durans [6]) [mg/L],MIC (Staphylococcus aureus [7]; read-out: MIC) [mg/L],MIC (Bacillus subtilis [1]; read-out: MIC) [mg/L],MIC (Enterococcus durans [8]; read-out: MIC) [mg/L],MIC (Bacillus subtilis [9]; read-out: MIC) [mg/L],MIC (Staphylococcus aureus [4]; read-out: MIC) [mg/L],MIC (Enterococcus durans [6]; read-out: MIC) [mg/L],MIC (Candida albicans [3]; [16]) [mg/L],also measured
COc1ccc(CCCCCCCCC(=O)c2c(OC)cccc2OC)cc1,> 32,< 32,> 32,< 32,> 32,,,,,,,,MIC (Staphylococcus aureus [4]): > 32 mg/L
COc1ccc(CCCCCCCCC(=O)c2c(O)cccc2OC)cc1,> 32,< 32,> 32,< 32,> 32,,,,,,,,MIC (Staphylococcus aureus [4]): > 32 mg/L
O=C(N[C@H](CO)[C@H](O)c1ccc([N+](=O)[O-])cc1)C(Cl)Cl [CHLORAMPHENICOL],,,,,,4,4,4,4,4,1,,
COc1cccc(OC)c1C(=O)CCCCCCCCc1ccc(O)cc1,> 32,< 32,,,> 32,,,,,32,,< 32,"MIC (Staphylococcus aureus [7]): > 32 mg/L; MIC (Candida albicans [10]; [15]): > 32 mg/L; MIC (Candida albicans [11]; Candida albicans, 3110, 48 h): > 32 mg/L; MIC (Enterococcus durans [8]): > 32 mg/L; MIC (Candida albicans [12]; Candida albicans, 3153, 48 h): > 32 mg/L; MIC (Bacillus subtilis [9]): > 32 mg/L; MIC (Candida albicans [5]; Candida albicans, 3153, 24 h): > 32 mg/L"
O=C(CCCCCCCCc1ccc(O)cc1)c1c(O)cccc1O [MALABARICONE B],,16,,4,,1,1,2,1,1,1,8,MIC (Candida albicans [10]; [17]): 16 mg/L; MIC (Candida albicans [11]; [18]): 8 mg/L; MIC (Candida albicans [12]; [19]): 8 mg/L
O=C(CCCCCCCCc1ccc(O)c(O)c1)c1c(O)cccc1O [MALABARICONE C],,32,,8,,8,2,8,2,4,4,8,MIC (Candida albicans [10]; [17]): 32 mg/L; MIC (Candida albicans [11]; [18]): 8 mg/L; MIC (Candida albicans [12]; [19]): 8 mg/L
COc1cccc(O)c1C(=O)CCCCCCCCc1ccc(O)cc1,,,> 32,,,4,4,4,4,4,2,,"MIC (Candida albicans [2]; [20]): > 32 mg/L; MIC (Candida albicans [5]; Candida albicans, 3153, 24 h): > 32 mg/L"
NYSTATIN,,,,,,,,,,,,,MIC (Candida albicans [10]): 4 mg/L; MIC (Candida albicans [11]): 4 mg/L; MIC (Candida albicans [2]): 2 mg/L; MIC (Candida albicans [12]): 4 mg/L; MIC (Candida albicans [3]): 2 mg/L; MIC (Candida albicans [5]): 2 mg/L
Oc1ccc(CCCCCCCCC(O)c2c(O)cccc2O)cc1 (centres undefined),,,> 32,32,,16,4,16,4,8,8,,"MIC (Candida albicans [10]; [15]): > 32 mg/L; MIC (Candida albicans [11]; Candida albicans, 3110, 48 h): > 32 mg/L; MIC (Candida albicans [2]; [20]): > 32 mg/L; MIC (Candida albicans [12]; Candida albicans, 3153, 48 h): > 32 mg/L"
Oc1ccc(CCCCCCCCCc2c(O)cccc2O)cc1,,16,,8,,4,4,8,4,4,4,8,MIC (Candida albicans [10]; [17]): 16 mg/L; MIC (Candida albicans [11]; [18]): 8 mg/L; MIC (Candida albicans [12]; [19]): 8 mg/L
CC(=O)c1c(O)cccc1O,> 32,,,,> 32,,,,,,,< 32,"MIC (Candida albicans [2]; [20]): > 32 mg/L; MIC (Staphylococcus aureus [4]): > 32 mg/L; MIC (Candida albicans [5]; Candida albicans, 3153, 24 h): > 32 mg/L"
